Test results from ChEMBL document CHEMBL1144932, “Design, synthesis, and biological properties of new bis(acridine-4-carboxamides) as anticancer agents” (J Med Chem, 2003).
Values belong to the compound of their own block, whether it stands above or below them.

What was measured:
[1] = species on record: Homo sapiens; assay: In vitro cytotoxic activity against human colon adenocarcinoma (HT-29).; assay type: functional
In short: (§1)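 HT29 cells were seeded at 2.5 × 10^4 cells/mL of medium and drug solutions were added. Exposure lasted 144 h. IC50 is the drug concentration inhibiting cell growth by 50%. Assays were run in triplicate.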

[2] = Apparent equilibrium constant for DNA binding (G-C); assay type: ADME
In short: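 Ethidium displacement at pH 7.0 in buffer of 10 mM Na2HPO4, 10 mM NaH2PO4, 1 mM EDTA with 1.26 μM ethidium bromide and 1 μM CT-DNA, [poly(dA-dT)]2 or [poly(dG-dC)]2. Drug stock (~5 mM in DMSO) added serially. Fluorescence read at 20 °C, excitation 546 nm, emission 595 nm. C50 is the mean of three determinations. Kapp = 1.26/C50 × 10^7.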

[3] = species on record: Homo sapiens; assay: In vitro cytotoxic activity against human colon adenocarcinoma (HT-29); assay type: functional; in short: as §1
[4] = system: MCF7; assay: Percent growth of breast MCF-7 cell line at compound concentration 10e-6 was determined; assay type: functional, Homo sapiens
In short: (§2)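 Cells in the NCI panel were exposed for 48 h to 10^-8, 10^-6 and 10^-4 or 10^-5 M drug. Growth is given as percent of untreated control (100%). Negative values are the percent of cells killed relative to the initial cell number.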

[5] = system: MCF7; assay: Percent growth of breast MCF-7 cell line at compound concentration 10e-8 was determined; assay type: functional, Homo sapiens; in short: as §2
[6] = system: MCF7; assay: Percent growth of breast MCF-7 cell line at compound concentration 10e-5 was determined; assay type: functional, Homo sapiens; in short: as §2
[7] = system: HCT-116; assay: Percent growth of colon HCT116 cell line at compound concentration 10e-5 was determined; assay type: functional, Homo sapiens; in short: as §2
[8] = system: HCT-116; assay: Percent growth of colon HCT116 cell line at compound concentration 10e-6 was determined; assay type: functional, Homo sapiens; in short: as §2
[9] = system: HCT-116; assay: Percent growth of colon HCT116 cell line at compound concentration 10e-8 was determined; assay type: functional, Homo sapiens; in short: as §2
[10] = system: NCI-H460; assay: Percent growth of lung-NSC NCI-H460 cell line at compound concentration 10e-5 was determined; assay type: functional, Homo sapiens; in short: as §2
[11] = system: NCI-H460; assay: Percent growth of lung-NSC NCI-H460 cell line at compound concentration 10e-6 was determined; assay type: functional, Homo sapiens; in short: as §2
[12] = system: RPMI-8226; assay: Percent growth of leukemia RPMI-8226 cell line at compound concentration 10e-5 was determined; assay type: functional, Homo sapiens; in short: as §2
[13] = system: RPMI-8226; assay: Percent growth of leukemia RPMI-8226 cell line at compound concentration 10e-6 was determined; assay type: functional, Homo sapiens; in short: as §2
[14] = system: RPMI-8226; assay: Percent growth of leukemia RPMI-8226 cell line at compound concentration 10e-8 was determined; assay type: functional, Homo sapiens; in short: as §2
[15] = system: NCI-H460; assay: Percent growth of lung-NSC NCI-H460 cell line at compound concentration 10e-8 was determined; assay type: functional, Homo sapiens; in short: as §2
[16] = system: LOX IMVI; assay: Percent growth of melanoma LOX IMVI cell line at compound concentration 10e-5 was determined; assay type: functional, Homo sapiens; in short: as §2
[17] = system: LOX IMVI; assay: Percent growth of melanoma LOX IMVI cell line at compound concentration 10e-6 was determined; assay type: functional, Homo sapiens; in short: as §2
[18] = system: LOX IMVI; assay: Percent growth of melanoma LOX IMVI cell line at compound concentration 10e-8 was determined; assay type: functional, Homo sapiens; in short: as §2
[19] = system: OVCAR-4; assay: Percent growth of ovarian OVCAR-4 cell line at compound concentration 10e-5 was determined; assay type: functional, Homo sapiens; in short: as §2
[20] = system: OVCAR-4; assay: Percent growth of ovarian OVCAR-4 cell line at compound concentration 10e-8 was determined; assay type: functional, Homo sapiens; in short: as §2
[21] = system: 786-0; assay: Percent growth of renal 786-0 cell line at compound concentration 10e-5 was determined; assay type: functional, Homo sapiens; in short: as §2
[22] = system: 786-0; assay: Percent growth of renal 786-0 cell line at compound concentration 10e-6 was determined; assay type: functional, Homo sapiens; in short: as §2
[23] = system: 786-0; assay: Percent growth of renal 786-0 cell line at compound concentration 10e-8 was determined; assay type: functional, Homo sapiens; in short: as §2
[24] = system: DU-145; assay: Percent growth of prostate DU-145 cell line at compound concentration 10e-5 was determined; assay type: functional, Homo sapiens; in short: as §2
[25] = system: DU-145; assay: Percent growth of prostate DU-145 cell line at compound concentration 10e-6 was determined; assay type: functional, Homo sapiens; in short: as §2
[26] = system: DU-145; assay: Percent growth of prostate DU-145 cell line at compound concentration 10e-8 was determined; assay type: functional, Homo sapiens; in short: as §2
[27] = system: SNB-19; assay: Percent growth of CNS SNB-19 cell line at compound concentration 10e-5 was determined; assay type: functional, Homo sapiens; in short: as §2
[28] = system: SNB-19; assay: Percent growth of CNS SNB-19 cell line at compound concentration 10e-6 was determined; assay type: functional, Homo sapiens; in short: as §2
[29] = system: SNB-19; assay: Percent growth of CNS SNB-19 cell line at compound concentration 10e-8 was determined; assay type: functional, Homo sapiens; in short: as §2
[30] = system: OVCAR-4; assay: Percent growth of ovarian OVCAR-4 cell line at compound concentration 10e-6 was determined; assay type: functional, Homo sapiens; in short: as §2

SMILES: CN(C)CCNc1ccc(C(=O)NCCCN(C)CCCNC(=O)c2ccc(NCCN(C)C)c3cc4ccccc4nc23)c2nc3ccccc3cc12
IC50 [1]: 230 nM

K app [2]: 3.8e+07 M⁻¹
SMILES: CN(C)CCNC(=O)c1ccc(NCCN(C)CCNc2ccc(C(=O)NCCN(C)C)c3nc4ccccc4c(O)c23)c2c(O)c3ccccc3nc12
IC50 [1]: 410 nM

SMILES: CN(C)CCNc1ccc(C(=O)NCCCN(C)CCCNC(=O)c2ccc(NCCN(C)C)c3c(O)c4cc(O)ccc4nc23)c2nc3ccc(O)cc3c(O)c12
IC50 [1]: 800 nM

SMILES: COc1ccc2nc3c(C(=O)NCCN(C)CCNC(=O)c4ccc(NCCN(C)C)c5c(O)c6cc(OC)ccc6nc45)ccc(NCCN(C)C)c3c(O)c2c1
IC50 [1]: 890 nM

SMILES: CN(C)CCNc1ccc(C(=O)NCCN(C)CCNC(=O)c2ccc(NCCN(C)C)c3c(O)c4ccccc4nc23)c2nc3ccccc3c(O)c12
IC50 [1]: 480 nM

SMILES: COc1ccc2nc3c(C(=O)NCCN(C)C)ccc(NCCN(C)C)c3c(O)c2c1
IC50 [3]: 500 nM

K app [2]: 2.3e+08 M⁻¹
SMILES: CN(C)CCNC(=O)c1ccc(NCCN(C)C)c2cc3ccccc3nc12
IC50 [1]: 7 nM

SMILES: CN(C)CCNc1ccc(C(=O)NCCN(C)CCNC(=O)c2ccc(NCCN(C)C)c3cc4ccccc4nc23)c2nc3ccccc3cc12
IC50 [1]: 2000 nM

SMILES: O=C1c2c(O)ccc(O)c2C(=O)c2c(NCCNCCO)ccc(NCCNCCO)c21 [MITOXANTRONE]
IC50 [1]: 10 nM

K app [2]: 1.4e+07 M⁻¹
SMILES: CN(C)CCNC(=O)c1ccc(NCCN(C)CCNc2ccc(C(=O)NCCN(C)C)c3nc4ccc(O)cc4c(O)c23)c2c(O)c3cc(O)ccc3nc12
IC50 [1]: > 10000 nM

K app [2]: 7.5e+07 M⁻¹
SMILES: CN(C)CCNC(=O)c1ccc(NCCCN(C)CCCNc2ccc(C(=O)NCCN(C)C)c3nc4ccccc4c(O)c23)c2c(O)c3ccccc3nc12
Growth [4]: -6%
Growth [5]: 22%
Growth [6]: -86%
Growth [7]: -96%
Growth [8]: -35%
Growth [9]: 20%
IC50 [1]: 0.43 nM
Growth [10]: -90%
Growth [11]: -52%
Growth [12]: -49%
Growth [13]: -37%
Growth [14]: 16%
Growth [15]: 12%
Growth [16]: -93%
Growth [17]: -65%
Growth [18]: 30%
Growth [19]: -74%
Growth [20]: 46%
Growth [21]: -98%
Growth [22]: -26%
Growth [23]: 30%
Growth [24]: -72%
Growth [25]: -31%
Growth [26]: 11%
Growth [27]: -55%
Growth [28]: -20%
Growth [29]: 38%
Growth [30]: -47%

K app [2]: 2.3e+08 M⁻¹
SMILES: CN(C)CCNC(=O)c1ccc(NCCCN(C)CCCNc2ccc(C(=O)NCCN(C)C)c3nc4ccc([N+](=O)[O-])cc4c(O)c23)c2c(O)c3cc([N+](=O)[O-])ccc3nc12
Growth [4]: 0%
Growth [5]: 26%
Growth [6]: -86%
Growth [7]: -94%
Growth [8]: -5%
Growth [9]: 31%
IC50 [1]: < 0.1 nM
Growth [10]: -95%
Growth [11]: -31%
Growth [12]: -58%
Growth [13]: -44%
Growth [14]: 12%
Growth [15]: 28%
Growth [16]: -93%
Growth [17]: -40%
Growth [18]: 28%
Growth [19]: -72%
Growth [20]: 67%
Growth [21]: -95%
Growth [22]: 6%
Growth [23]: 41%
Growth [24]: -93%
Growth [25]: -2%
Growth [26]: 55%
Growth [27]: -96%
Growth [28]: -7%
Growth [29]: 42%
Growth [30]: 16%

SMILES: CN(C)CCNC(=O)c1ccc(NCCN(C)C)c2c(O)c3cc(O)ccc3nc12
IC50 [1]: 2000 nM
